Test [1] has as its system BMDM. The test is described as follows: Effect on NFkappaB expression in M-CSF induced C57BL/6 mouse bone marrow macrophages at 0.5 uM measured over 5 days by Western blot analysis. In kind it is functional, cell-based. The essentials:
(§1)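 C57BL/6 BMM were proliferated with M-CSF alone without RANKL and treated at 0.5 or 10 μM. NF-κB expression was followed over time by Western blot.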
(A western blot detects proteins with antibodies after separation by electrophoresis.)

The test system of test [2] is BMDM. Put plainly: Suppression of NFATc1 expression in M-CSF induced C57BL/6 mouse bone marrow macrophages at 0.5 uM measured over 5 days by Western blot analysis. The test is classed as functional, cell-based. The essentials: (§2)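 C57BL/6 BMM were kept proliferating with M-CSF in the absence of RANKL and treated with compound (0.5 or 10 μM). NFATc1 expression was followed over the culture period by Western blot.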

In test [3] the test system is Mus musculus. The test is described as follows: Antiosteoporotic activity in ddY mouse model of OVX-induced osteoporosis assessed as increase in femur bone mineral density at 1 mg/kg, po administered once daily via gavage for 4 weeks by microcomputed tomographic analysis. In kind it is functional, organism-based. The gist of the method:
(§3)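 Female ddY mice were ovariectomized. Oral gavage began 1 week after surgery and ran once daily for 28 d. Vehicle was 300 μL PBS containing 0.5% (v/v) DMSO, also given to sham and OVX controls. Mice were then euthanized and femur and tibia fixed for CT imaging. Values are mean ± SD of four mice.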

Test [4] relates to Mus musculus. Put plainly: Antiosteoporotic activity in ddY mouse model of OVX-induced osteoporosis assessed as increase in ratio of bone volume/trabecular volume in femur bone at 1 mg/kg, po administered once daily via gavage for 4 weeks by microcomputed tomographic analysis. In kind it is functional, organism-based. The essentials: as §3
Test [5] relates to Mus musculus. Put plainly: Antiosteoporotic activity in ddY mouse model of OVX-induced osteoporosis assessed as reduction in trabecular separation in femur bone at 1 mg/kg, po administered once daily via gavage for 4 weeks by microcomputed tomographic analysis. In kind it is functional, organism-based. The essentials: as §3
Test [6] deals with Mus musculus. The test is described as follows: Antiosteoporotic activity in ddY mouse model of OVX-induced osteoporosis assessed as increase in trabecular thickness in femur bone at 1 mg/kg, po administered once daily via gavage for 4 weeks by microcomputed tomographic analysis. The test is classed as functional, organism-based. The essentials: as §3
For test [7], the system named is Mus musculus. Put plainly: Antiosteoporotic activity in ddY mouse model of OVX-induced osteoporosis assessed as increase in new bone volume in femur bone at 1 mg/kg, po administered once daily via gavage for 4 weeks by microcomputed tomographic analysis. The test is classed as functional, organism-based. The gist of the method:
as §3

The subject of a further test is T-24. The test is described as follows: Antiproliferative activity against human T24 cells after 24 hrs by MTT assay. The test is classed as functional. Conditions: T-24, 24 h, read-out: LD50 (the source's name).
The nature of test [8]: Potency index, ratio of alendronate IC50 to test compound IC50 for inhibition of M-CSF/RANKL-induced osteoclast differentiation in C57BL/6 mouse bone marrow macrophages by measuring decrease in multinucleated TRAP+ cells incubated for 6 days with fresh media replacement on day 3 and measured on day 6 by TRAP staining-based microscopic analysis. In kind it is functional, BMDM.

For test [9], the system named is MC3T3-E1. The test is described as follows: Induction of osteoblast differentiation in mouse MC3T3-E1 cells co-cultured with C57BL/6 mouse bone marrow macrophages assessed as activation of ALP production at 10 uM measured on day 14 relative to control. The test is classed as functional. The gist of the method:
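MC3T3-E1 cells were cocultured with C57BL/6 BMM in differentiation factors for both cell types, with 10 μM compound, and grown for 21 d. ALP production was measured at 7, 14 and 21 d after coculture induction, relative to untreated cells.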

Test [10] has as its system BMDM. The test is described as follows: Inhibition of M-CSF/RANKL-induced osteoclast differentiation in C57BL/6 mouse bone marrow macrophages co-cultured with mouse MC3T3-E1 cells assessed as reduction in multinucleated TRAP+ cells at 10 uM measured on day 6 by TRAP staining-based inverted microscopic analysis. The test is classed as functional, cell-based. The gist of the method:
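C57BL/6 BMM were cocultured with MC3T3-E1 preosteoblasts in osteoclast and osteoblast differentiation factors. The negative control had M-CSF only. Compound was added at a final 10 μM. TRAP staining and inverted-microscope inspection were done on day 6.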

In test [11] the test system is MC3T3-E1. Put plainly: Induction of osteoblast differentiation in ascorbic acid/beta-glycerophosphate-induced mouse MC3T3-E1 cells co-cultured with C57BL/6 mouse bone marrow macrophages at 10 uM measured on day 6 by TRAP staining-based inverted microscopic analysis. In kind it is functional, cell-based.
Test [12] deals with MC3T3-E1. Put plainly: Induction of osteoblast differentiation in mouse MC3T3-E1 cells assessed as increase in osteocalcin expression at 50 uM after 21 days by Western blot analysis relative to control. In kind it is functional. The gist of the method:
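MC3T3-E1 cells were differentiated with osteoblast differentiation factors, with or without 50 μM compound, for 21 d. The negative control lacked differentiation factors. Osteocalcin in culture medium was measured by Western blot at 7, 14 and 21 d. Values are mean ± SD of three independent experiments.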

Test [13] has as its system BMDM. The test is described as follows: Inhibition of M-CSF/RANKL-induced osteoclast differentiation in C57BL/6 mouse bone marrow macrophages co-cultured with mouse MC3T3-E1 at 10 uM measured on day 14. In kind it is functional, cell-based.
Test [14] deals with BMDM. Put plainly: Inhibition of M-CSF/RANKL-induced osteoclast differentiation in C57BL/6 mouse bone marrow macrophages co-cultured with mouse MC3T3-E1 at 10 uM measured on day 21. In kind it is functional, cell-based.
Test [15] relates to MC3T3-E1. The test is described as follows: Induction of osteoblast differentiation in ascorbic acid/beta-glycerophosphate-induced mouse MC3T3-E1 cells co-cultured with C57BL/6 mouse bone marrow macrophages assessed as increase in osteocalcin expression at 10 uM measured on day 7 by Western blot analysis. The test is classed as functional, cell-based. The gist of the method: (§4)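 MC3T3-E1 and C57BL/6 BMM cocultures were given osteoblast plus osteoclast differentiation factors, with or without 10 μM compound, for 21 d. The negative control had M-CSF only. Osteocalcin in culture medium was quantified by Western blot at 7, 14 and 21 d.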

Test [16] has as its system MC3T3-E1. Put plainly: Induction of osteoblast differentiation in ascorbic acid/beta-glycerophosphate-induced mouse MC3T3-E1 cells co-cultured with C57BL/6 mouse bone marrow macrophages assessed as increase in osteocalcin expression at 10 uM measured on day 14 by Western blot analysis. The test is classed as functional, cell-based. The gist of the method: as §4
In test [17] the test system is MC3T3-E1. The test is described as follows: Induction of osteoblast differentiation in ascorbic acid/beta-glycerophosphate-induced mouse MC3T3-E1 cells co-cultured with C57BL/6 mouse bone marrow macrophages assessed as increase in osteocalcin expression at 10 uM measured on day 21 by Western blot analysis. The test is classed as functional, cell-based. The gist of the method:
as §4

Test [18] deals with BMDM. The test is described as follows: Effect on NFkappaB expression in M-CSF induced C57BL/6 mouse bone marrow macrophages at 10 uM measured over 5 days by Western blot analysis. In kind it is functional, cell-based. The essentials:
as §1

Test [19] deals with BMDM. Put plainly: Suppression of NFATc1 expression in M-CSF induced C57BL/6 mouse bone marrow macrophages at 10 uM measured over 5 days by Western blot analysis. In kind it is functional, cell-based. The essentials: as §2
The test system of test [20] is MC3T3-E1. Put plainly: Induction of osteoblast differentiation in ascorbic acid/beta-glycerophosphate-induced mouse MC3T3-E1 cells assessed as increase in RUNX2 expression at 50 uM after 7 days by Western blot analysis relative to control. In kind it is functional. The essentials: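 MC3T3-E1 cells were induced with osteoblast differentiation factors, with or without 50 μM compound, for 21 d. Cells were harvested at 7, 14 and 21 d and RUNX2 was quantified by Western blot against untreated differentiated cells. The negative control lacked differentiation factors. Values are mean ± SD of three independent experiments.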

The subject of another test is B16-F10. Put plainly: Antiproliferative activity against mouse B16F10 cells after 24 hrs by MTT assay. The test is classed as functional. Conditions: B16-F10, 24 h, read-out: LD50 (the source's name). The essentials: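 Cells were maintained in DMEM at 37 °C under 5% CO2. Growth and survival were estimated by MTT assay, and the value is reported as LD50.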
(In general: Formazan colour is commonly taken as a measure of viable cells.)

The structures appear in SMILES notation. Active and inactive are the calls of the source. The calls are words filed in the database; no cut-off is given here.

Turning to `COc1ccc(/C=C/C(C)=O)cc1O`, the outcome with BMDM [1] was inactive. In addition, the outcome in the test on BMDM [2], in the test with Mus musculus [3], in the test on Mus musculus [4], in the test on Mus musculus [5], in the test on Mus musculus [6] and in the test with Mus musculus [7] was Active. The CC50 in the test with T-24 was determined as 180 µM. In addition, the “Ratio IC50” value in test [8] amounted to 30.
With `CC(=O)/C=C/c1ccc(O)c(O)c1`, the Activity in the test with MC3T3-E1 [9] came to 110%. The inhibition entry with BMDM [10], in the test with BMDM [13] and in the test with BMDM [14] was “Active” in each case. For the same compound, the outcome with MC3T3-E1 [11], with MC3T3-E1 [15], with MC3T3-E1 [16], with MC3T3-E1 [17] and in the test with BMDM [19] was Active. Besides, the “fold change (FC)” value in the test on MC3T3-E1 [12] came to 2; with MC3T3-E1 [20] it was 1.7. The result in the test with BMDM [18] was inactive. Further, the CC50 with B16-F10 was 65 µM.
